# This is a sample that favours compounds with a hit; in the whole collection about 0.55% have one here.
# OXTR ag – activates the human oxytocin receptor; P30559; CHO-OTR cells, Fluo-8 calcium fluorescence; normalized: DMSO 0%, oxytocin 100%; activation, % at 3 µM; 0.32% of 320,000 active; AID 2435;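 active means activation above the mean of all tested compounds plus 3 SD, cutoff set per screening run, cut at about 20% in these data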;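 further: peak over basal fluorescence ratio from a 100 s FLIPR kinetic read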
# Target sequence (P30559 whole entry, looked up): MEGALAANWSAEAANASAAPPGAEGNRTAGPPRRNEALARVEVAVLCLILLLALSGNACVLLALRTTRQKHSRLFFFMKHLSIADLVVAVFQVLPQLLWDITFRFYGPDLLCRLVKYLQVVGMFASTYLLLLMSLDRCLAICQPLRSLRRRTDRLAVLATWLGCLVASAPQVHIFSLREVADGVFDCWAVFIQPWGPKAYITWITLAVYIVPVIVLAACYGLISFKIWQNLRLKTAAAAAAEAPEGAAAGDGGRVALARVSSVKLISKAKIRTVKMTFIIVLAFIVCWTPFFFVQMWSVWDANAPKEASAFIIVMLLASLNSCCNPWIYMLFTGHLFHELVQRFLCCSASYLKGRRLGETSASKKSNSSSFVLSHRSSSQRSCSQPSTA
# TRPML3 agonist – agonists of human TRPML3 channel; Q8TDD5; HEK293 TRPML3-YFP, Fluo-8 calcium fluorescence; 100% = the carbachol control signal; activation, % at 3 µM; 0.29% of 220,000 active; AID 1448;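 active means activation above its plate's cutoff, the mean activation of the plate's test wells plus 3 SD, cut at about 12% in these data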;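 further: 0% = DMSO only wells and 100% = carbachol wells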
#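 Material: HEK293 cells stably carrying human TRPML3-YFP; compound dosing: single dose, 3 µM final nominal compound, 0.3% DMSO final; incubation: 1-h 37 °C dye load, 5-s basal, 120-s post-compound reads; technique: Fluo-8 intracellular calcium fluorescence, excitation 470-495 nm, emission 515-575 nm; read-out basis: percent activation from peak-to-basal fluorescence ratio, scaled between DMSO and carbachol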
# TRPN1 ag – zebrafish TRPN1 (NompC) channel agonism. HEK293 zebrafish TRPN1-YFP, Fluo-8 calcium fluorescence; 100% = response to 87 µM carbachol. activation, % at 3 µM. 0.18% of 220,000 active;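 active means activation above its plate's cutoff, the mean activation of test wells on that plate plus 3 SD, cut at about 19% in these data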;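 further: 0% = DMSO alone and 100% = 87 µM carbachol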
#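 System: zebrafish TRPN1-YFP in HEK293 cells / Dosing: 3 µM single point / Timing: dye loading 1 h at 37 °C, then 30 min room temperature / Signal: Fluo-8 calcium fluorescence, excitation 470-495 nm, emission 515-575 nm / Read-out basis: percent activation from peak over basal fluorescence ratio, control-normalized / Control set: high carbachol 87 µM, low DMSO alone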
# OXTR potentiator – potentiators of human oxytocin receptor; CHO-OTR cells, Fluo-8 calcium fluorescence, potentiator mode; 0% = oxytocin EC15, 100% = EC100; activation, % at 3 µM; 0.061% of 320,000 active; AID 2445;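 active means activation above that plate's cutoff, the mean activation of tested compounds plus 3 SD, cut at about 6.6% in these data, passing the limit was not always enough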;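 further: 100% uses oxytocin at 75 nM as the full agonist control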
#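 Material: CHO-OTR cells, human receptor; compound dosing: single dose, 3.0 µM nominal final compound concentration; schedule: 6 min compound pre-incubation at room temperature, 100 s kinetic read; measured by: kinetic Fluo-8 calcium fluorescence; read-out basis: % activation vs EC15 and EC100 oxytocin; controls: EC15 oxytocin alone as 0%, 75 nM oxytocin as 100%; replicates: singlicate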
# V1R ag counter – activates human V1a receptor in oxytocin agonist counter-screen | activation, % at 3 µM | 0.25% of 320,000 active | CHO-V1R cells, Fluo-8 calcium fluorescence, agonist mode; 0% DMSO, 100% 3 nM vasopressin | AID 2797;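 active means activation above the mean activation of all tested compounds plus 3 SD, per screening run, cut at about 20% in these data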;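 further: signal is peak over basal fluorescence ratio across a 100 second FLIPR read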
# * = called active by the depositor; . = not tested or not shown.
SMILES,OXTR ag,TRPML3 agonist,TRPN1 ag,OXTR potentiator,V1R ag counter
COc1cc(/C=C2\SC(=S)N(NC(=O)c3ccc(O)cc3)C2=O)ccc1O,64*,.,.,-10,25*
Cc1cc(N(C)C(=O)c2ccc3c(c2)S(=O)(=O)c2cc(Cl)ccc2C3=O)c(C(F)(F)F)o1,1,.,.,-1,2
Cc1noc(C)c1COC(=O)c1ccc(F)c(S(=O)(=O)N2CCCCC2)c1,0,3,4,-12,2
COc1cc(/C=C2\SC(=S)N(NS(=O)(=O)c3ccc(C)cc3)C2=O)ccc1O,24*,24*,37*,-5,39*
CCC(C)(C(=O)NC1CCCC1)N(Cc1cccs1)C(=O)Cc1cccs1 (stereo not drawn),-2,1,-1,-12,0
CCN(CC)c1ccc(/C=C(\C#N)c2nc(-c3cccs3)c(NC(C)=O)s2)cc1,.,29*,22*,.,.
CCCCNC(=S)Nc1ccc([N+](=O)[O-])cc1,10,11,21*,-16,8
Cc1cccc(C)c1NC(=O)COC(=O)c1c2c(nc3ccccc13)/C(=C\c1ccc3c(c1)OCO3)CCC2,52*,40*,135*,-5,51*
Cc1ccc2nc(/C(C#N)=C\c3ccc(N4CCOCC4)o3)[nH]c2c1,43*,2,4,-18,30*
CC1=CC(C)(C)N(C(=O)CSc2nnc(C)s2)c2ccc(C)cc21,-2,-1,-1,-1,-1
Cc1ccc(NC(=O)CN(C)C(=O)Cn2ccsc2=N)cc1,0,1,1,0,1
Cc1ccc(C(=O)NNC(=S)NC(=O)c2ccc(Cl)cc2Cl)cc1,101*,43*,70*,-14,117*
O=c1c2cc(Br)ccc2nc(-c2cccc(C(F)(F)F)c2)n1O,54*,0,-1,-22,61*
O=C(NC(=S)Nc1ccccc1Cl)c1cncc(Br)c1,0,.,.,3,1
O=C(Nc1cc(S(=O)(=O)N2CCCCC2)ccc1Cl)c1ccccc1NS(=O)(=O)c1ccc(F)cc1,10,13*,19*,-10,7
Cc1ccc(S(=O)(=O)/N=C2/NC(=O)/C(=C/c3cc([N+](=O)[O-])ccc3O)S2)cc1,26*,.,.,-13,34*
COc1cc(/C=N/N2C(=O)CSC2=S)cc(Br)c1O,.,24*,41*,.,.
Cc1ccc(C(=O)NNC(=S)NC(=O)c2ccccc2)cc1,88*,.,.,-19,96*
CCc1ccc(NC(=O)C2(c3ccccc3)CC2(Cl)Cl)cc1 (stereo not drawn),25*,6,14,-25,30*
Cc1ccc(C(=O)OCC(=O)c2c[nH]c3ccccc23)cc1,1,1,0,-10,0
CN(C)c1ccc(/C=C/c2nc3ccccc3c(=O)n2-c2ccc(C(=O)O)cc2)cc1,77*,.,.,-26,82*
COc1ccc(OC)c(/C=C2/Sc3ccccc3C2=O)c1,24*,7,13,-14,28*
O=C(O)c1ccc(-c2ccc(/C=N/Nc3ccc([N+](=O)[O-])cc3)o2)cc1,51*,24*,39*,-33,65*
CC(=O)c1ccc(OCC(=O)Nc2cccc(S(=O)(=O)N3CCCC3)c2)cc1,15,.,.,-14,11
C/C(=C1/C(=O)N(c2ccc([N+](=O)[O-])cc2)N=C1c1ccccc1)N(C)C,54*,3,31*,-13,62*
SMILES,OXTR ag,TRPML3 agonist,TRPN1 ag,OXTR potentiator,V1R ag counter
O=C(COC(=O)/C=C/c1ccco1)Nc1cc(S(=O)(=O)N2CCOCC2)ccc1Cl,0,.,.,-5,9
CN(c1ccccc1)S(=O)(=O)c1cccc2ccccc12,-2,.,.,-13,0
Cc1ccc(N(C(=O)c2csnn2)C(C(=O)NC2CCCCC2)c2cccnc2)c(C)c1 (stereo not drawn),1,.,.,5,0
CN(C)S(=O)(=O)N1CCN(c2ccccc2Cl)CC1,0,3,1,-8,0
Cc1cc(Br)c(NC(=O)COC(=O)C2CCCCC2)c(Br)c1,-2,.,.,-2,-1
Nc1c(C(=O)c2ccccc2)sc2nsc(SCCN3CCOCC3)c12,49*,4,8,-22,49*
CC(=O)OCC1(C)CN(c2ccccc2)NC1=O (stereo not drawn),0,1,0,-12,1
CC(C)[C@H](NS(=O)(=O)c1cccc(Cl)c1)C(=O)OCC(=O)NC(=O)CN1CCCC1=O,1,.,.,2,0
C=CCN1C(=O)c2cccc3c(N4CCCCC4)ccc(c23)C1=O,9,4,9,-6,10
Cc1sc(NC(=O)CSc2nnc(COc3ccccc3)n2C)c(C#N)c1C,0,0,-1,-14,4
CCOc1ccc(/C=C2\SC(=S)NC2=O)cc1OC,-1,1,1,-5,1
Cc1cc(C)nc(/N=C(\N)Nc2ccc(OCc3ccccc3)cc2)n1,75*,102*,111*,-18,77*
Cc1cccc(C=Nc2ccc3c4c(cccc24)CC3)c1O,9,7,9,-6,25*
C=CCn1c(C)cc(C(=O)COC(=O)CNC(=O)c2ccccc2)c1C,1,-1,2,-4,2
CS(=O)(=O)c1cccc(C(=O)OCC(=O)Nc2ccc3c(c2)OCO3)c1,1,.,.,0,0
Cc1ccc(C(=O)Nn2cnc3ccccc3c2=O)cc1C,-1,.,.,-10,0
Fc1ccccc1NC(=S)Nn1cnnc1,0,.,.,-5,1
CN(C(=O)c1ccc(NC(=O)Cc2ccc([N+](=O)[O-])cc2)cc1)C1CC1,38*,.,.,-9,30*
CCN1/C(=C/C=C/c2oc3ccc(-c4ccccc4)cc3[n+]2CC)Oc2ccc(-c3ccccc3)cc21,662*,326*,777*,-10,761*
N#C/C(=C(/O)C(Cl)(Cl)Cl)c1nc2ccccc2[nH]1,15,5,20*,-8,13
CC1CN(C(=O)c2ccc(S(=O)(=O)Nc3cccc(C(F)(F)F)c3)cc2)CC(C)O1 (stereo not drawn),26*,.,.,-21,21*
O=c1cc(Nc2ccc3c(c2)OCCO3)[nH]c(=O)n1C1CCCCC1,4,1,2,-11,3
COc1cccc(CNC(=O)C2CCN(S(=O)(=O)c3ccc4c(c3)OCCO4)CC2)c1,-1,.,.,2,2
CC(C)n1nc(C(=O)Nc2cccc(S(=O)(=O)N3CCCCC3)c2)c2ccccc2c1=O,-1,.,.,-6,1
